# T cell modulator: T cell immune modulators affecting CD8 T cell-vesicle binding; actives 0.068% (n = 330,000); response (vesicle binding), % at 7 µM; 2C CD8+ T cell-vesicle binding, flow cytometry; hits give low values;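 active means response, share of CD8 T cells binding vesicles, and their 90th percentile fluorescence all below set limits, cut at about 80% in these data, passing the limit was not always enough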;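 further: values below 100% mean blocked vesicle binding to the CD8+ T cells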
#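 Material: 2C TCR transgenic mouse naive CD8+ T cells, MACS-purified. Also added: QL9-charged Drosophila Ld/ICAM-1/B7-1 vesicles. Timing: binding 1.5 h at 37 °C. Measured by: high-throughput flow cytometry with anti-B7-1 and anti-CD8 staining. Read-out: percent CD8+ FL2 mean versus row control. Controls: Unloaded micro-vesicles (low), QL9 vesicles with 0.7% DMSO (high).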
# Bfl-1 A1 inh: inhibitors of the anti-apoptotic protein A1, read as caspase activation | caspase activation, % (test concentration not listed) | MEF A1-2A-BIM cells, Caspase-Glo 3/7 luminescence, 3 h; percent of clofoctol response, vehicle zero | AID 2462 | actives 0.066% (n = 330,000);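 active means over half of replicate activation scores above 10%, or exactly half above 10 with the replicate mean above 10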
# NALP1 yeast inh: blocks the NALP1 inflammasome reconstituted in yeast. S. cerevisiae NALP1/ASC/caspase-1 growth, X-gal OD620, 72 h. inhibition, % at 10 µM. actives 0.61% (n = 280,000). AID 2071; in the data active means inhibition mostly above about 24%, no sharp cut-off; inactive means mostly below about 32%
# NALP3 yeast inh: NALP3 inhibition in yeast | Yeast reconstituted NLRP3/ASC/caspase-1, beta-gal luminescence, 24 h | inhibition, % at 10 µM | actives 0.39% (n = 330,000);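 active means inhibition of 50% or more; inactive means inhibition below 50%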;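 further: plate controls were induced DMSO wells for no effect and uninduced yeast grown without galactose for full effect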
# * = called active by the depositor; i = inactive; x = no result given. Sampled rows, rich in hits. Any-hit rate of the full collection: about 1%.
SMILES,T cell modulator,Bfl-1 A1 inh,NALP1 yeast inh,NALP3 yeast inh
Cc1cc(=O)oc2cc(OCC(=O)NCCc3nc4ccccc4[nH]3)ccc12,327,0,38*,-9
COc1ccc(CCNC(=O)COc2ccc(N(C)S(=O)(=O)c3ccc(Cl)cc3)cc2)cc1,x,x,26*,x
COc1ccc(OCC(O)CN2CC(C)OC(C)C2)cc1 (stereo not given),173,-1,26,25
CN1CCN(CC(O)Cn2c3ccccc3c3ccccc32)CC1 (stereo not given),96,0,32,1
O=C(c1ccc(Cl)cc1)N1CCCC(C(=O)N2CCN(c3ccccc3)CC2)C1 (stereo not given),652,2,44*,3
Nc1c2c(nc3sc4c(c13)CCCCC4)CCCCC2,249,-8,64*,17
Cc1ccc(C(=O)N(C)CCOc2ccccc2)cc1S(=O)(=O)N1CCCCC1,166,0,x,18
O=C(NCCc1csc(-c2ccc(Cl)cc2)n1)c1ccco1,250,-1,-5,3
COc1ccc(C2(CNC(=O)c3ccc(C)cc3)CCOCC2)cc1,188,1,13,3
NC(=O)CN1C(=O)NC2(CCCc3ccccc32)C1=O (stereo not given),274,0,45*,15
Cc1ccc(C)n1-c1sc2c(c1C#N)CCC(C)C2 (stereo not given),470,1,35*,-14
CCOc1cc(CNCCO)cc(Br)c1OCc1ccccc1Cl,330,0,32*,14
CCOc1ccc(CN2CCN(CC(O)Cn3c4ccccc4c4ccccc43)CC2)cc1 (stereo not given),132,0,77*,39
Cc1nn(Cc2c(Cl)cccc2Cl)c(C)c1NC(=O)c1cn(-c2ccccc2)nc1-c1ccccc1,172,13*,12,-6
CCOC(=O)C1(CC)NC(c2ccc(OC)c(OC)c2)C2C(=O)N(c3cccc(C(C)=O)c3)C(=O)C21 (stereo not given),401,-1,2,9
O=C(CCCCCN1C(=O)[C@@H]2Cc3ccccc3CN2C1=O)Nc1ccccc1F,595,0,-19,9
CN(CC1COc2ccccc2O1)C(=O)CSc1ncccn1 (stereo not given),272,-1,x,8
COc1ccc(S(=O)(=O)N2CCCC(C(=O)NC3CCCCC3)C2)cc1 (stereo not given),194,0,34*,10
CCOc1ccc(C(Nc2cccnc2)c2cc(Cl)c3cccnc3c2O)cc1 (stereo not given),120,1,44*,21
CC(C)NC(=O)c1ccccc1NC(=O)CS(=O)(=O)Cc1ccccc1,172,1,36*,7
CCN(CC)S(=O)(=O)c1ccc(C)c(NC(=O)COC(=O)CCC(=O)c2cccs2)c1,246,1,x,23
COc1ccc2cnn(-c3ccc(C)cc3)c(=O)c2c1OC,48,0,64*,20
O=C(NCc1ccccn1)C1CCCN(S(=O)(=O)c2cccc3nsnc23)C1 (stereo not given),237,0,32*,1
CCOCc1nnc(NC(=O)c2cc(OC)c(OC)c(OC)c2)s1,558,0,7,3
Clc1ccc(-c2cccs2)nn1,266,2,-11,10
SMILES,T cell modulator,Bfl-1 A1 inh,NALP1 yeast inh,NALP3 yeast inh
Cc1cccc(C(=O)Nc2nnc(S(=O)(=O)N3CCC(C)CC3)s2)c1,94,0,40*,4
Cc1ccc(S(=O)(=O)/N=c2\ccc(Cl)cn2C(F)F)cc1,432,0,38*,-5
Cc1cc(=O)oc(C)c1C(=O)NCCCN1CCN(c2ccc(F)cc2)CC1,478,-1,16,33
c1ccc2c(N3CCCCC3)nc(N3CCCC3)nc2c1,i,-1,3,6
CCc1ccccc1NC(=O)CNC(=O)c1ccccc1OCc1c(C)noc1C,271,0,x,4
CCCCc1c(C)c(C#N)c2nc3ccccc3n2c1NCCN(C)C,x,x,34*,26
N#C/C(C(=O)c1ccccc1)=C1/SC=C(N)N1c1ccccc1,x,x,7,x
COc1cc(/C=C2/SC(=S)N(CCC(=O)Nc3ccccc3)C2=O)cc(OC)c1OC,692,0,10,26
Cc1ccc(Cn2c(C3CCCN3c3nc(C)cs3)nc3cc(C(F)(F)F)ccc32)cc1 (stereo not given),418,1,5,-6
CC(C)[C@H](NC(=O)[C@@H]1CSC2c3ccccc3C(=O)N21)C(=O)NCc1ccncc1 (stereo not given in full),350,0,11,7
Cc1nnc(C)c2c(C)n(-c3ccc4ncccc4c3)c(C)c12,262,0,25*,-6
Cc1ccc(CSc2ncnc3c2cnn3-c2ccccc2)cc1,295,3,24,-27
CCOc1ccc(N(CC(=O)NCC2CCCO2)S(=O)(=O)c2ccc(SC)cc2)cc1 (stereo not given),652,0,34*,3
Cc1cccc(N2C(=O)CC(Sc3nc(C)cc(C)n3)C2=O)c1 (stereo not given),278,1,0,4
CC(C)(C)CNC(=O)[C@]1(C)CCC[C@@]2(C)C3CC[C@@]4(C)C[C@]3(CCC21)CC4=O (stereo not given in full),215,1,x,37
COc1ccc(C2COC(=O)C2=N)c(NC(=O)c2ccc(Cl)cc2)c1 (stereo not given),0.0*,0,30,-3
O=C(Nc1ccc(Oc2cccnc2)cc1)C1CCN(Cc2ccccc2)CC1,646,0,12,26
Cc1cc(-c2ccc(C(C)C)c(S(=O)(=O)N3CCC(C)CC3)c2)on1,202,0,12,21
CCc1c(C)nc2ncnn2c1Nc1ccc(C#N)c(Cl)c1,307,0,30*,2
CCCC(=O)Nc1ccc(Cl)c(NC(=O)c2cccnc2)c1,0.0*,0,34,2
O=c1c2ccccc2nc2n1C(CSc1ccc(Br)cc1)CN2 (stereo not given),317,0,31*,-7
c1ccc2c(OCCCCN3CCOCC3)cccc2c1,255,1,25,10
OC(CSc1c(Cl)cccc1Cl)CN1CCN(c2ccccc2F)CC1 (stereo not given),449,-1,60*,22
CCCCN(C(=O)CSCC(=O)Nc1ccc(OC)cc1)c1c(N)n(Cc2ccccc2)c(=O)[nH]c1=O,181,0,x,-1
N#Cc1cn(N2CCCCC2)c(=O)[nH]c1=O,107,1,5,16
CC(C)[C@H](NC(=O)c1ccco1)C(=O)OCC(=O)c1ccc2c(c1)NC(=O)CO2,171,0,-2,8
CCOC(=O)[C@@H](C)N(Cc1ccc(OC)cc1)S(=O)(=O)N(Cc1ccccc1)[C@H](C(=O)OC)C(C)C,384,1,x,14
O=C(N/N=C/c1ccc(F)cc1)c1c(O)c2ccccc2[nH]c1=O,236,1,37,30
CCc1noc(C)c1C(=O)Nc1ncc(C)s1,244,0,-31,14
O=C(CCN1CCc2ccccc2C(c2ccccc2)C1)c1ccc2c(c1)OCCO2 (stereo not given),204,0,70*,23
